Blank lines part the entries; values can stand above or below the molecule they belong to.
Experiments:
[1] = tested on: bid−/− bim−/− mouse liver mitochondria (BAK); assay: MOMP assay, cyt c release from bid−/− bim−/− mouse liver mitochondria; assay type: biochemical; settings: for BAK-mediated MOMP (cyt c release), bid−/− bim−/− mitochondria: 1 h incubation, peptides up to 50 μM
In short: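 Enriched mitochondrial fractions purified from bid−/− bim−/− mouse liver, run in parallel with bak−/− mouse liver mitochondria. Mitochondria incubated 1 h with unstapled or hydrocarbon-stapled BH3 peptides; MOMP read as cytochrome c release.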

cBAK = assay: Calpain protease sensitivity assay of cBAK; assay type: biochemical, human; settings: 50 mM HEPES pH 7.5, 10 mM DTT, 1 µM m-calpain, 0.5 mM CaCl2, 1% CHAPS, 24°C
[2] = target: calpain-proteolyzed cBAK (residues 15–186) (human) (UniProt Q16611); assay: AUC
[3] = tested on: bak−/− mouse liver mitochondria; assay: MOMP assay with cBAK mutants or SAHBq–cBAK traps and NC BID ± ABT-737; assay type: biochemical; settings: 1 h incubation

Molecule: LWAAQRYGRELRXMSDXFVDSF (sidechain bridge or staple) [BAD SAHB]
BAK-mediated MOMP (cyt c release), bid−/− bim−/− mitochondria [1]: unable to robustly activate BAK

Molecule: AEIIVECATQLRRVGDKLNFRI [NOXA/BIDf]
BAK-mediated MOMP (cyt c release), bid−/− bim−/− mitochondria [1]: weakly active | Calpain sensitivity of cBAK with peptide, in CHAPS (cBAK): enhanced protease sensitivity

fold enhancement of BAK binding over the unstapled counterpart (BH3a) [2]: 10 fold | stoichiometry N [2]: 1
Molecule: BID SAHBa (stapled BID BH3 peptide) (from UniProt P55957 80-101)

Molecule: LWAAQRIGRELRRMGDEMVDSI [BAD/BIDa]
BAK-mediated MOMP (cyt c release), bid−/− bim−/− mitochondria [1]: weakly active | Calpain sensitivity of cBAK with peptide, in CHAPS (cBAK): enhanced protease sensitivity

Molecule: NLWAAQRYGRELRRMSDKFVDSFKK [BADa]
BAK-mediated MOMP (cyt c release), bid−/− bim−/− mitochondria [1]: largely inactive | Calpain sensitivity of cBAK with peptide, in CHAPS (cBAK): unable to activate cBAK

Molecule: QPSPARAPAELEVECATQLRXFGDXLNFRQ (sidechain bridge or staple) [NOXA SAHB]
BAK-mediated MOMP (cyt c release), bid−/− bim−/− mitochondria [1]: unable to robustly activate BAK | BAK-mediated MOMP at the highest concentration tested ([1]; highest concentration tested): weak BAK-mediated MOMP

Molecule: CC[C@H](C)[C@H](NC(=O)[C@H](CO)NC(=O)[C@H](CCCNC(=N)N)NC(=O)[C@H](CC(=O)O)NC(=O)[C@H](CCSC)NC(=O)[C@H](CO)NC(=O)[C@H](CC(=O)O)NC(=O)CNC(=O)[C@@H](NC(=O)[C@H](CCC(N)=O)NC(=O)[C@H](C)NC(=O)[C@H](CC(C)C)NC(=O)[C@H](Cc1c[nH]cn1)NC(=O)[C@H](CCCNC(=N)N)NC(=O)[C@H](C)NC(=O)[C@@H](NC(=O)[C@H](CC(N)=O)NC(=O)[C@H](CCCNC(=N)N)NC(=O)[C@@H](NC(=O)[C@@H](NC(=O)[C@H](CC(=O)O)NC(=O)[C@H](CCC(=O)O)NC(C)=O)[C@@H](C)CC)[C@@H](C)CC)[C@@H](C)CC)C(C)C)C(N)=O [BH3a]
Calpain sensitivity of cBAK with peptide, in CHAPS (cBAK): susceptible to proteolysis by calpain

Molecule: PAELEVECATQLRRFGDKLNFRQKLL [NOXAa]
BAK-mediated MOMP (cyt c release), bid−/− bim−/− mitochondria [1]: largely inactive | Calpain sensitivity of cBAK with peptide, in CHAPS (cBAK): unable to activate cBAK

Molecule: CN(C)CC[C@H](CSc1ccccc1)Nc1ccc(S(=O)(=O)NC(=O)c2ccc(N3CCN(Cc4ccccc4-c4ccc(Cl)cc4)CC3)cc2)cc1[N+](=O)[O-] [ABT-737]
Effect of ABT-737 on MOMP activity of BH2-tethered SAHBq–cBAK traps [3]: failed to enhance | Effect of ABT-737 on MOMP activity of untethered cBAK mutants [3]: augmented

Source: PMC3683554 (Nature structural & molecular biology, 2013)
